Measured values as given in ChEMBL document CHEMBL3352381, “Discovery of covalent inhibitors of glyceraldehyde-3-phosphate dehydrogenase, a target for the treatment of malaria” (J Med Chem, 2014).
Active and inactive are the calls of the source. The calls are words filed in the database; no cut-off is given here.

What was measured:
[1] = target: Glyceraldehyde-3-phosphate dehydrogenase (Plasmodium falciparum) (UniProt Q8T6B1); experiment: Inhibition of recombinant Plasmodium falciparum GAPDH expressed in Escherichia coli at 50 to 200 uM by time course assay; details: TDE = time-dependent effect
Outline: (§1)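 Pf GAPDH incubated with inhibitor, aliquots withdrawn over time for activity assay; control enzyme kept without inhibitor under the same conditions. Activity normalized to the inhibitor-free value. Time courses fitted to a sum of two exponential decays. kobs obtained by fitting residual activity versus incubation time to a mechanism-based inhibition equation (kinact, Ki). Duplicates.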

[2] = target: Glyceraldehyde-3-phosphate dehydrogenase (Plasmodium falciparum) (UniProt Q8T6B1); experiment: Inhibition of recombinant Plasmodium falciparum GAPDH expressed in Escherichia coli by UV-vis spectroscopy
Outline: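 Enzyme at 400 μM incubated with inhibitor. Absorption spectra recorded until reaction completion to follow loss of the Racker band.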

[3] = target: Glyceraldehyde-3-phosphate dehydrogenase (Plasmodium falciparum) (UniProt Q8T6B1); experiment: Irreversible inhibition of recombinant Plasmodium falciparum GAPDH expressed in Escherichia coli by time course assay
Outline: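 Pf GAPDH was incubated with inhibitor at 50–300 μM, and enzyme activity was assayed over the incubation time. Activity was normalized to the same enzyme kept under identical conditions without inhibitor. Residual-activity time courses were fitted to a sum of two exponential decays. kobs was obtained by fitting the mechanism-based inhibition equation, giving kinact and Ki. Experiments were done in duplicate.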

[4] = target: Glyceraldehyde-3-phosphate dehydrogenase (Plasmodium falciparum) (UniProt Q8T6B1); experiment: Inhibition of recombinant Plasmodium falciparum GAPDH expressed in Escherichia coli assessed as ratio of kinact to Ki by Kitz-Wilson double-reciprocal plot; outline: as §1
[5] = target: Glyceraldehyde-3-phosphate dehydrogenase (Plasmodium falciparum) (UniProt Q8T6B1); experiment: Inhibition of recombinant Plasmodium falciparum GAPDH expressed in Escherichia coli by time course assay; outline: as §1
[6] = target: Glyceraldehyde-3-phosphate dehydrogenase (Homo sapiens) (UniProt P04406); experiment: Inhibition of human GAPDH assessed as ratio of kinact to Ki by Kitz-Wilson double-reciprocal plot at pH 7.4
[7] = target: Glyceraldehyde-3-phosphate dehydrogenase (Plasmodium falciparum) (UniProt Q8T6B1); experiment: Inhibition of undigested recombinant Plasmodium falciparum GAPDH at 200 uM measured after overnight incubation by mass spectroscopy
Outline: (§2)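 Pf GAPDH incubated overnight with inhibitor at 200 μM. MALDI-TOF on undigested protein (double-layer CHCA matrix) or on tryptic digests (thin-layer CHCA), with MS/MS. Cys alkylation checked by 1 h treatment of 20 μM enzyme with 10-fold excess iodoacetamide before analysis.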

[8] = target: Glyceraldehyde-3-phosphate dehydrogenase (Plasmodium falciparum) (UniProt Q8T6B1); experiment: Inhibition of recombinant Plasmodium falciparum GAPDH expressed in Escherichia coli at 50 to 300 uM by time course assay; outline: as §1
[9] = target: Glyceraldehyde-3-phosphate dehydrogenase (Plasmodium falciparum) (UniProt Q8T6B1); experiment: Inhibition of unmodified recombinant Plasmodium falciparum GAPDH at 200 uM measured after overnight incubation by mass spectroscopy in presence of trypsin; outline: as §2

Glyceraldehyde-3-phosphate dehydrogenase (Plasmodium falciparum), sequence (Q8T6B1 as listed by the source): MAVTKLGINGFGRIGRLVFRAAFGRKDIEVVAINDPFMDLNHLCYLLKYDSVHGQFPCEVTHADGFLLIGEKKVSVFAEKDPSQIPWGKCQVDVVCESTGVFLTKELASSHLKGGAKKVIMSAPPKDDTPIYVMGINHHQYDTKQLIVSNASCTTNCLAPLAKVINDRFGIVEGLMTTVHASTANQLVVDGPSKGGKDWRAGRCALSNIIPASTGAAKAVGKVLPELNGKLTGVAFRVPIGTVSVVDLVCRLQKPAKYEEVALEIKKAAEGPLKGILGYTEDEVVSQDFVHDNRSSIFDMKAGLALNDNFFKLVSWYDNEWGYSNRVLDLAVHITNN
Glyceraldehyde-3-phosphate dehydrogenase (Homo sapiens), sequence (P04406 2-335 limits assumed): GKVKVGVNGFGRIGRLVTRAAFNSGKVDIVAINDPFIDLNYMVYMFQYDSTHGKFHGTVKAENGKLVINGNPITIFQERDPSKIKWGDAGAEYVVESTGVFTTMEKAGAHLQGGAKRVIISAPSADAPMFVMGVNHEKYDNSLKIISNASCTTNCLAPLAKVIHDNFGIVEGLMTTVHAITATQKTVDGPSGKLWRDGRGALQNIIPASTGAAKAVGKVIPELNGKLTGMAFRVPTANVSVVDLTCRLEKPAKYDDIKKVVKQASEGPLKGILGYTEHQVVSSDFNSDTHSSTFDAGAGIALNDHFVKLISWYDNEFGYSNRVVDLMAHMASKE

SMILES	inhibition [1]	inhibition [2]	inhibition [3]	Ratio [4] [M⁻¹ s⁻¹]	inhibition [5]	Ratio [6] [M⁻¹ s⁻¹]	inhibition [7]	inhibition [8]	inhibition [9]
BrC1=NOC(c2ccccc2)C1 (racemic)	tde	Active	Active	10.3	Dose-dependent effect	–	–	–	–
CC(C)(C)OC(=O)N1CC2ON=C(Br)C2C1 (racemic)	tde	–	–	4.8	Dose-dependent effect	–	–	–	–
ClC1=NOC(c2ccccc2)C1 (racemic)	tde	–	Active	–	Dose-dependent effect	–	–	–	–
C=CC=O	–	–	–	–	–	297	–	–	–
O=C(O)CC1CC(Br)=NO1 (racemic)	tde	–	–	0.7	Dose-dependent effect	–	–	–	–
N[C@H](C(=O)OCc1ccccc1)[C@@H]1CC(Br)=NO1	tde	–	–	6.6	Dose-dependent effect	–	Active	–	–
Oc1ccc(C2CC(Br)=NO2)cc1 (racemic)	tde	–	–	3.1	Dose-dependent effect	–	–	–	–
CC(C)(C)OC(=O)NCC1CC(Br)=NO1 (racemic)	–	–	–	2.9	Dose-dependent effect	–	Active	Active	–
N[C@H](C(=O)O)[C@@H]1CC(Cl)=NO1	tde	–	Active	–	Dose-dependent effect	–	–	–	–
C=CC(N)=O	–	–	–	–	–	0.053	–	–	–
N[C@H](C(=O)O)[C@@H]1CC(Br)=NO1	tde	–	Active	0.7	Dose-dependent effect	–	–	–	–
BrC1=NOC(c2ccncc2)C1 (racemic)	tde	–	–	0.47	Dose-dependent effect	–	–	–	–
O=C(N[C@H](C(=O)O)[C@@H]1CC(Br)=NO1)OCc1ccccc1	tde	–	–	2.6	Dose-dependent effect	–	–	–	Active
COC(=O)[C@@H](N)[C@@H]1CC(Br)=NO1	tde	–	–	10.7	Dose-dependent effect	–	Active	–	Active
